Assay results reported in ChEMBL document CHEMBL1268912, “Antidiabetic and antiobesity effects of Ampkinone (6f), a novel small molecule activator of AMP-activated protein kinase” (J Med Chem, 2010).
Calls of active or inactive are those of the source. The calls are words filed in the database; no cut-off is given here.

Columns and labels:
[1] = Induction of AMPK phosphorylation in […] cells […]; type: cell-based; conditions: L6, 10 min
[2] = molecular target: AMP-activated protein kinase, AMPK (Homo sapiens) (UniProt P54646+O43741+P54619+Q9UGJ0+Q9Y478+Q13131+Q9UGI9); experiment: Induction of AMPK phosphorylation in human HeLa cells; type: cell-based
Outline: (§1)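 HeLa cells lack endogenous LKB1. They were transfected for 24 h with HA-tagged LKB1 in pcDNA3.1 or mock-transfected. After 6 h serum starvation, cells were exposed to 10 μM for set times. Lysates were immunoblotted for AMPK (pT172), total AMPK and HA.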

L6 (Rattus norvegicus) = experiment: Increase in AMPK-mediated glucose uptake in rat L6 cells by confocal laser scanning microscopy in presence of compound C
[3] = molecular target: T1, Serine/threonine-protein kinase STK11 (Homo sapiens) (UniProt Q15831); experiment: Activation of LKB1 expressed in human HeLa cells assessed as increase in AMPK phosphorylation; type: cell-based; outline: as §1
T1 sequence (whole entry): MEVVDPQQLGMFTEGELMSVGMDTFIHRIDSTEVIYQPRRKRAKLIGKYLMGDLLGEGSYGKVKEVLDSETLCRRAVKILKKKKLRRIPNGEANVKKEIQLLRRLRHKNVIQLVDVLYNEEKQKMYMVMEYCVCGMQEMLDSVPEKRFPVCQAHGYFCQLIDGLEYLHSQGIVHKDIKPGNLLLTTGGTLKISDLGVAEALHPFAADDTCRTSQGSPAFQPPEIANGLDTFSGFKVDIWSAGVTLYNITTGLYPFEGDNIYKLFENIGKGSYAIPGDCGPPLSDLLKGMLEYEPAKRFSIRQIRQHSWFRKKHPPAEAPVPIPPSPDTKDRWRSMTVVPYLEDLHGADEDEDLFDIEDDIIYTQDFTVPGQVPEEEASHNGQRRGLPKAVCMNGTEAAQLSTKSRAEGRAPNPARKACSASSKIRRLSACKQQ

C2C12 [4] = experiment: Increase in AMPK-mediated glucose uptake in mouse C2C12 cells assessed as increase in fluorescent intensity by confocal laser scanning microscopy; type: cell-based
Outline: (§2)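 C2C12 myocytes were differentiated in 2% horse serum, held in low-glucose serum-free medium for 4 h, then treated for 1 h in glucose-free DMEM at 10 μM. In the CLSM chamber at 37 °C, 5 μM Cy3-Glc-R was injected and images taken every 7 s to follow fluorescence uptake.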

C2L12 [5] = experiment: Induction of ACC phosphorylation in mouse […] cells after 1 hr
Mus musculus [6] = experiment: Induction of AMPK phosphorylation in diet induced obese mouse muscle at 10 mg/kg, sc qd by immunoblotting; type: functional, organism-based; set-up: dose 10 mg/kg
Outline: (§3)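 DIO mice were dosed 10 mg/kg/day sc in PEG400 or vehicle for 1 month, n = 7 per group, then fasted 24 h. Liver and muscle lysates were immunoblotted for phospho-AMPK/ACC and the total proteins.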

Mus musculus [7] = experiment: Induction of AMPK phosphorylation in diet induced obese mouse liver at 10 mg/kg, sc qd by immunoblotting; type: functional, organism-based; set-up: dose 10 mg/kg; outline: as §3
C2C12 [8] = experiment: Increase in AMPK-mediated glucose uptake in mouse C2C12 cells by confocal laser scanning microscopy; type: cell-based; outline: as §2
3T3-L1 [9] = experiment: Induction of AMPK phosphorylation in mouse 3T3L1 cells after 1 hr
Mus musculus [10] = experiment: Antidiabetic activity in diet induced obese mouse assessed as reduction in glucose level at 10 mg/kg, sc qd; type: functional, organism-based; set-up: dose 10 mg/kg
Outline: (§4)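 DIO mice were male C57BL/6J fed a 60%-fat diet from 4 weeks of age for 8 weeks. Dosed 10 mg/kg/day sc in PEG400 or vehicle for 1 month, n = 7 per group. Serum insulin was measured by mouse insulin ELISA and blood glucose by glucometer. Mean ± SD; Student's t test/ANOVA.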

Mus musculus [11] = experiment: Antiobesity activity in diet induced obese mouse assessed as change in body weight at 10 mg/kg, sc qd; type: functional, organism-based; set-up: dose 10 mg/kg
Outline: (§5)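 DIO C57BL/6J males (high-fat diet, 60% of calories from fat, for 8 weeks) were given 10 mg/kg/day sc in PEG400 or vehicle for 30 days, n = 7 per group. Body weight and food intake were recorded every 3 days.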

Mus musculus [12] = experiment: Antidiabetic activity in diet induced obese mouse assessed as reduction in insulin level at 10 mg/kg, sc qd; type: functional, organism-based; set-up: dose 10 mg/kg; outline: as §4
L6 = experiment: Induction of ACC phosphorylation in […] cells after 10 mins; type: cell-based
Outline: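 L6, C2C12 or 3T3-L1 cells, serum-starved 6 h, were treated for 1 h with graded concentrations (0–20 μM); L6 cells were also given a 10 μM time course. Lysates were immunoblotted for AMPK pT172, ACC pS79 and the total proteins, with ECL detection.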

Mus musculus [13] = experiment: Antiobesity activity in diet induced obese mouse assessed as change in food intake at 10 mg/kg, sc qd; type: functional, organism-based; set-up: dose 10 mg/kg; outline: as §5
[14] = Activation of AMPK assessed as phosphorylation of T172 at 10 uM by Western blotting relative to control
Outline: (§6)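 L6 cells, serum-starved 6 h, treated with 10 μM for set times (10 min to 6 h). RIPA lysates (40 μg) run on SDS-PAGE and blotted to nitrocellulose. Blocked in TBS-Tween with 5% milk. Probed overnight at 4 °C with anti-ACC (pS79) or anti-AMPK (pT172) and the total-protein antibodies. HRP secondary antibody, ECL detection.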

C2L12 [15] = experiment: Induction of AMPK phosphorylation in mouse […] cells after 1 hr
[16] = Activation of ACC phosphorylation at S79 at 10 uM by Western blotting relative to control; outline: as §6
3T3-L1 [17] = experiment: Induction of ACC phosphorylation in mouse 3T3L1 cells after 1 hr

Row | Structure (SMILES) | Activity [14] | Activity [16] | also measured
1 | COc1ccc2c(c1O)OC(C)(C)c1c-2ccc2c1C(=O)N(c1ccc(C(=O)c3ccccc3)cc1)C2=O [AMPKINONE] | 322% | 295% | EC50 [1]: 4.3 µM; Activity [2]: Active; Activity (L6 (Rattus norvegicus)): inactive; Activity [3]: Active; Activity (C2C12 [4]): Active; Activity (C2L12 [5]): Dose-dependent effect; Activity (Mus musculus [6]): Active; Activity (Mus musculus [7]): Active; fold change (FC) (C2C12 [8]): 3.2; Activity (3T3-L1 [9]): Dose-dependent effect; Activity (Mus musculus [10]): Active; Activity (Mus musculus [11]): inactive; Activity (Mus musculus [12]): Active; Activity (L6): Active; Activity (Mus musculus [13]): inactive; Activity (C2L12 [15]): Dose-dependent effect; Activity (3T3-L1 [17]): Dose-dependent effect
2 | COc1ccc2c(c1O)OC(C)(C)c1c-2ccc2c1C(=O)N(c1ccc3c(c1)-c1ccccc1C3=O)C2=O | 249% | 154% | –
3 | COc1ccc2c(c1O)OC(C)(C)c1c-2ccc2c1C(=O)N(C)C2=O | 205% | 145% | –
4 | COc1ccc2c(c1O)OC1(CCCC1)c1c-2ccc2c1C(=O)N(c1ccc(C(=O)c3ccccc3)cc1)C2=O | 113% | 51% | –
5 | COc1ccc2c(c1O)OC(C)(C)c1c-2ccc2c1C(=O)N(Cc1ccccc1)C2=O | 165% | 194% | –
6 | COc1ccc2c(c1O)OC(C)(C)c1c-2ccc2c1C(=O)N(c1ccccc1)C2=O | 273% | 254% | –
7 | COc1ccc2c(c1O)OC(C)(C)c1c-2ccc2c1C(=O)N(c1ccc(C(C)=O)cc1)C2=O | 264% | 384% | –
8 | COc1ccc2c(c1)OC(C)(C)c1c-2ccc2c1C(=O)N(c1ccc(C(=O)c3ccccc3)cc1)C2=O | 159% | 154% | –
9 | CC1(C)Oc2ccccc2-c2ccc3c(c21)C(=O)N(c1ccc(C(=O)c2ccccc2)cc1)C3=O | 203% | 92% | –
10 | COc1ccc2c(c1O)OC(C)(C)c1c-2ccc2c1C(=O)NC2=O | 158% | 123% | –
11 | COc1ccc2c(c1O)OC(C)(C)c1c-2ccc2c1C(=O)N(c1cccc(-c3ccccc3)c1)C2=O | 175% | 201% | –
12 | COc1ccc2c(c1O)OC(C)(C)c1c-2ccc2c1C(=O)N(c1ccc(-c3nc4ccccc4o3)cc1)C2=O | 92% | 91% | –
13 | COc1ccc2c(c1O)OC(C)(C)c1c-2ccc2c1C(=O)N(c1ccc(Cc3ccccc3)cc1)C2=O | 169% | 129% | –
14 | COc1ccc2c(c1O)OC(C)(C)c1c-2ccc2c1C(=O)N(c1ccc(-c3ccccc3)cc1)C2=O | 160% | 114% | –
15 | CC1(C)Oc2cc(F)ccc2-c2ccc3c(c21)C(=O)N(c1ccc(C(=O)c2ccccc2)cc1)C3=O | 186% | 156% | –
